Assay results collected from several papers.
APC: Adenomatous polyposis coli protein (APC, Homo sapiens, UniProt P25054)
AMY1A: Alpha-amylase 1A (AMY1A, Homo sapiens, UniProt P0DUB6)
Ephx2: Bifunctional epoxide hydrolase 2 (Ephx2, Mus musculus, UniProt P34914)
EGFR C797S/L858R/T790M: Epidermal growth factor receptor (EGFR, Homo sapiens, UniProt P00533, C797S/L858R/T790M)
EGFR: Epidermal growth factor receptor (EGFR, Homo sapiens, UniProt P00533)

`CC(C)C[C@H](NC(=O)[C@H](Cc1ccc2ccccc2c1)NC(=O)[C@H](CCC(=O)O)NC(=O)c1ccnc(Cl)n1)C(=O)NC1CC1c1ccccc1` (stereo partly drawn) gave an IC50 of 4270 nM (APC; ligand displacement, FP).
With `OC[C@H]1O[C@@H](Oc2cc3c4c(c2)[C@@H]([C@@H]2c5cc(O)cc6c5[C@@H](c5cc(O)cc(O)c5[C@H]2c2ccc(O)cc2)[C@H](c2ccc(O)cc2)O6)[C@H](c2ccc(O)cc2)c2c(O)cc(O)cc2[C@H]4[C@H](c2ccc(O)cc2)O3)[C@H](O)[C@@H](O)[C@@H]1O` the IC50 was greater than 100000 nM (AMY1A; enzyme activity, inhibitor).
For `O=C(Nc1ccc(-c2cccc3cccnc23)cc1)C1CCN(S(=O)(=O)c2ccccc2Cl)CC1`, the IC50 was 95.9 nM (Ephx2; enzyme activity, inhibitor, fluorescence).
With `Cc1ncc(CN2CCN(Cc3ccccn3)CC2)c2cc(C(=O)c3ccc4c(c3)OCCO4)oc12` the IC50 was 29 nM (EGFR C797S/L858R/T790M; enzyme activity, inhibitor, ADP detection).
`O=C(Nc1ccc(-c2cnc3ccccc3c2)cc1)C1CCN(S(=O)(=O)c2ccccc2Cl)CC1` has an IC50 of 116 nM (Ephx2; enzyme activity, inhibitor, fluorescence).
The IC50 of `Oc1ccc(/C=C/c2cc(O)cc(O)c2)cc1` is reported as greater than 100000 nM (AMY1A; enzyme activity, inhibitor).
With `CC(C)C[C@H](NC(=O)[C@H](Cc1ccc2ccccc2c1)NC(=O)[C@H](CCC(=O)O)NC(=O)c1cccc(C(F)(F)F)c1)C(=O)NC1CC1c1ccccc1` (stereo partly drawn) the IC50 was 10700 nM (APC; ligand displacement, FP).
For `Cc1c(Cc2ccccc2)c(=O)oc2c(C)c(OCC(=O)NN=Cc3ccco3)ccc12`, the IC50 was 559 nM (EGFR; enzyme activity, inhibitor, ATP luminescence).
The IC50 of `C=CC(=O)Nc1cc2c(Nc3ccc(OCc4ccccn4)c(Cl)c3)ncnc2cc1OCCN1CCOCC1` is reported as 1.5 nM (Epidermal growth factor receptor (EGFR, Homo sapiens, UniProt P00533, L858R/T790M); enzyme activity, inhibitor).
With `O=C(Nc1ccc(-c2ccnc3ccccc23)cc1)C1CCN(S(=O)(=O)c2ccccc2Cl)CC1` the IC50 was 28.6 nM (Ephx2; enzyme activity, inhibitor, fluorescence).
`CC(C)C[C@H](NC(=O)[C@H](Cc1ccc2ccccc2c1)NC(=O)[C@H](CCC(=O)O)NC(=O)c1cccc(F)c1)C(=O)NC1CC1c1ccccc1` (stereo partly drawn) has an IC50 of 29500 nM (APC; ligand displacement, FP).
With `Cc1ccc2c(-c3cc4c(CN5CCN(Cc6ccccn6)CC5)cnc(C)c4o3)cc(=O)oc2c1` the IC50 was 8.38 nM (EGFR; enzyme activity, inhibitor, ADP detection).
The IC50 of `CC(C)C[C@H](NC(=O)[C@H](Cc1ccc2ccccc2c1)NC(=O)[C@H](CCC(=O)O)NC(=O)c1ccccn1)C(=O)NC1CC1c1ccccc1` (stereo partly drawn) is reported as 30200 nM (APC; ligand displacement, FP).
For `O=C(Nc1ccc(-c2cccc3ncccc23)cc1)C1CCN(S(=O)(=O)c2ccccc2Cl)CC1`, the IC50 was 17.2 nM (Ephx2; enzyme activity, inhibitor, fluorescence).
`Cc1ncc(CN2CCc3ccccc3C2)c2cc(C(=O)c3ccc4c(c3)OCCO4)oc12` has an IC50 of 42.7 nM (EGFR C797S/L858R/T790M; enzyme activity, inhibitor, ADP detection).
